Key:
[1] = biological target: T1, Cytochrome P450 3A4 (Homo sapiens, UniProt P08684); experiment: Drug metabolism of the compound assessed as CYP3A4 (unknown origin)-mediated 1-(2,4-dichlorophenyl)-2-(1H-1,2,4-triazol-1-yl)ethanone formation by LC/MS/MS analysis; type: ADME
Summary of the method: (§1)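 kcat for M2 formation: trans isomers at 500 nM with CYP3A4 Supersomes (1 pmol) in KPi buffer. 5-min preincubation at 37°C, then NADPH (1 mM final) and 1-min reaction. M2 by LC-MS/MS, m/z 256.0>158.8, ITZ-d5 internal standard, standard curve 0.039–30 nM. kcat = product/time/pmol CYP3A4.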

[2] = biological target: T1, Cytochrome P450 3A4; experiment: Drug metabolism of the compound assessed as CYP3A4 (unknown origin)-mediated 1-sec-butyl-4-(4-(4-(4-(3-hydroxy-2-oxopropoxy)phenyl)piperazin-1-yl)phenyl)-1H-1,2,4-triazol-5(4H)-one by LC/MS/MS analysis; type: ADME
[3] = biological target: T1, Cytochrome P450 3A4; experiment: Drug metabolism of the compound assessed as CYP3A4 (unknown origin)-mediated 3-(4-(4-(4-(1-sec-butyl-5-oxo-1H-1,2,4-triazol-4(5H)-yl)phenyl)piperazin-1-yl)phenoxy)-2-hydroxypropanal by LC/MS/MS analysis; type: ADME
[4] = biological target: T1, Cytochrome P450 3A4; experiment: Drug metabolism of the compound assessed as CYP3A4 (unknown origin) coexpressing P450 reductase and cytochrome-b5-mediated 1-sec-butyl-4-(4-(4-(4-(3-hydroxy-2-oxopropoxy)phenyl)piperazin-1-yl)phenyl)-1H-1,2,4-triazol-5(4H)-one after 5 mins by LC/MS/MS analysis in presence of NADPH; type: ADME
[5] = biological target: T1, Cytochrome P450 3A4; experiment: Drug metabolism of the compound assessed as CYP3A4 (unknown origin) coexpressing P450 reductase and cytochrome-b5-mediated 3-(4-(4-(4-(1-sec-butyl-5-oxo-1H-1,2,4-triazol-4(5H)-yl)phenyl)piperazin-1-yl)phenoxy)-2-hydroxypropanal after 5 mins by LC/MS/MS analysis in presence of NADPH; type: ADME
[6] = biological target: T1, Cytochrome P450 3A4; experiment: Drug metabolism of the compound assessed as purified CYP3A4 (unknown origin)-mediated 1-sec-butyl-4-(4-(4-(4-(3-hydroxy-2-oxopropoxy)phenyl)piperazin-1-yl)phenyl)-1H-1,2,4-triazol-5(4H)-one by LC/MS/MS analysis in presence of NADPH; type: ADME
[7] = biological target: T1, Cytochrome P450 3A4; experiment: Drug metabolism of the compound assessed as purified CYP3A4 (unknown origin)-mediated 3-(4-(4-(4-(1-sec-butyl-5-oxo-1H-1,2,4-triazol-4(5H)-yl)phenyl)piperazin-1-yl)phenoxy)-2-hydroxypropanal by LC/MS/MS analysis in presence of NADPH; type: ADME
[8] = biological target: T1, Cytochrome P450 3A4; experiment: Drug metabolism of the compound assessed as CYP3A4 (unknown origin) coexpressing P450 reductase and cytochrome-b5-mediated 1-sec-butyl-4-(4-(4-(4-(2,3-dihydroxypropoxy)phenyl)piperazin-1-yl)phenyl)-1H-1,2,4-triazol-5(4H)-one formation after 3 mins by LC/MS/MS analysis; type: ADME; conditions: 0.05 h
[9] = biological target: T1, Cytochrome P450 3A4; experiment: Drug metabolism of the compound assessed as reconstituted CYP3A4 (unknown origin)-mediated 1-(2,4-dichlorophenyl)-2-(1H-1,2,4-triazol-1-yl)ethanone formation at 500 nM after 5 mins by LC/MS analysis in presence of NADPH; type: ADME; conditions: 0.5 µM
[10] = biological target: T1, Cytochrome P450 3A4; experiment: Drug metabolism of the compound assessed as CYP3A4 (unknown origin) coexpressing P450 reductase and cytochrome-b5-mediated 1-(2,4-dichlorophenyl)-2-(1H-1,2,4-triazol-1-yl)ethanone formation at 500 nM after 5 mins by LC/MS analysis in presence of NADPH; type: ADME; conditions: 0.5 µM
[11] = biological target: T1, Cytochrome P450 3A4; experiment: Drug metabolism of the compound assessed as CYP3A4 (unknown origin) coexpressing P450 reductase and cytochrome-b5-mediated 1-(2,4-dichlorophenyl)-2-(1H-1,2,4-triazol-1-yl)ethanone formation by LC/MS/MS analysis; type: ADME; summary of the method: as §1
[12] = biological target: T1, Cytochrome P450 3A4; experiment: Drug level of the compound assessed as CYP3A4 (unknown origin) coexpressing P450 reductase and cytochrome-b5-mediated metabolite formation treated with trans-ITZ by LC/MS/MS analysis; type: ADME
[13] = biological target: T1, Cytochrome P450 3A4; experiment: Drug level of the compound assessed as CYP3A4 (unknown origin)-mediated metabolite formation treated with cis-ITZ by LC/MS/MS analysis; type: ADME
Summary of the method: (§2)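 Substrate incubated with CYP3A4 Supersomes (100 pmol) in KPi buffer at 37°C for 1 h, with and without NADPH, plus a no-enzyme control. Products by LC/Q-TOF MS, positive ESI, m/z 100–1500, cone 35 V, low-energy (6 eV) and ramped high-energy modes.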

[14] = biological target: T1, Cytochrome P450 3A4; experiment: Drug level of the compound assessed as CYP3A4 (unknown origin)-mediated metabolite formation treated with 3'-OH-ITZ by LC/MS/MS analysis; type: ADME; summary of the method: as §2
[15] = biological target: T1, Cytochrome P450 3A4; experiment: Drug level of the compound assessed as CYP3A4 (unknown origin)-mediated metabolite formation treated with keto-ITZ by LC/MS/MS analysis; type: ADME; summary of the method: as §2
[16] = biological target: T1, Cytochrome P450 3A4; experiment: Drug level of the compound assessed as CYP3A4 (unknown origin)-mediated metabolite formation treated with N-desalkyl-ITZ by LC/MS/MS analysis; type: ADME; summary of the method: as §2
[17] = Drug metabolism in human assessed as 1-(2,4-dichlorophenyl)-2-(1H-1,2,4-triazol-1-yl)ethanone level in urine at 400 mg, po after 24 hrs by MS/MS analysis; type: ADME, organism-based; conditions: in vivo
Summary of the method: (§3)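 Six subjects (5 male, 1 female) received itraconazole 400 mg orally. Urine collected 24 h before dosing, 0–12 and 12–24 h after, then 24–48, 72–96 and 120–144 h, with volume recorded. 5 ml urine extracted with ethyl acetate. M2 measured by MS/MS at transition m/z 256>158.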

[18] = Drug metabolism in human assessed as 1-(2,4-dichlorophenyl)-2-(1H-1,2,4-triazol-1-yl)ethanone level in urine at 400 mg, po measured on day 2 by MS/MS analysis; type: ADME, organism-based; conditions: in vivo; summary of the method: as §3
[19] = Drug metabolism in human assessed as 1-(2,4-dichlorophenyl)-2-(1H-1,2,4-triazol-1-yl)ethanone level in urine at 400 mg, po measured on day 4 by MS/MS analysis; type: ADME, organism-based; conditions: in vivo; summary of the method: as §3
[20] = Drug metabolism in human assessed as 1-(2,4-dichlorophenyl)-2-(1H-1,2,4-triazol-1-yl)ethanone level in urine at 400 mg, po measured on day 7 by MS/MS analysis; type: ADME, organism-based; conditions: in vivo; summary of the method: as §3
[21] = biological target: CYP3A4 (Homo sapiens, UniProt P08684); experiment: Inhibition of CYP3A4 in human liver microsomes using midazolam as substrates at 15 uM after 5 mins by LC/MS analysis in presence of NADPH; type: ADME; conditions: probe midazolam
Sequence of CYP3A4 (P08684 whole entry): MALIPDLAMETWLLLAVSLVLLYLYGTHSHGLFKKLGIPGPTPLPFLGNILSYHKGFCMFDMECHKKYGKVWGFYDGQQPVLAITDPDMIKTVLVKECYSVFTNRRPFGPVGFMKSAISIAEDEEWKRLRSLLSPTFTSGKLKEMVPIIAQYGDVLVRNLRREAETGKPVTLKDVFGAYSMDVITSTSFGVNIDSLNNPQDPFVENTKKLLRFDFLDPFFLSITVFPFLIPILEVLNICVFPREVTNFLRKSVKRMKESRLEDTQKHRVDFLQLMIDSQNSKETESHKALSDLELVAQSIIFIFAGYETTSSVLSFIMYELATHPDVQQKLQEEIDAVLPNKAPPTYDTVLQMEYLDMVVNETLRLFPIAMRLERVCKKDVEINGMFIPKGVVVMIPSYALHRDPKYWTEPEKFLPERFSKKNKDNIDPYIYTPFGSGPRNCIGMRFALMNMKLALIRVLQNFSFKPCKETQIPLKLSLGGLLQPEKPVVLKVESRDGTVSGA

[22] = biological target: T1, Cytochrome P450 3A4; experiment: Inhibition of CYP3A4 in human liver microsomes using midazolam as substrates after 5 mins by LC/MS analysis in presence of NADPH; type: ADME
Summary of the method: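 Pooled HLM (0.025 mg/ml, CYP3A5*3/*3) with midazolam 1 μM in KPi. Inhibitor range 5–1000 nM for trans isomers. 5-min preincubation at 37°C, then NADPH 1 mM final, run for 2 min. Stopped with ethyl acetate, d4-1'-OH-MDZ added as internal standard. IC50 from fit of remaining-activity equation.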

[23] = biological target: T1, Cytochrome P450 3A4; experiment: Binding affinity to purified CYP3A4 (unknown origin) coexpressing P450 reductase and cytochrome-b5 by UV-Vis spectrophotometry; type: ADME; conditions: read-out: Ks
[24] = biological target: T1, Cytochrome P450 3A4; experiment: Drug metabolism of the compound assessed as CYP3A4 (unknown origin) coexpressing P450 reductase and cytochrome-b5-mediated 1-sec-butyl-4-(4-(4-(4-(2,3-dihydroxypropoxy)phenyl)piperazin-1-yl)phenyl)-1H-1,2,4-triazol-5(4H)-one formation after 1 hr by LC/MS/MS analysis; type: ADME
[25] = biological target: T1, Cytochrome P450 3A4; experiment: Drug level of the compound assessed as CYP3A4 (unknown origin) coexpressing P450 reductase and cytochrome-b5-mediated metabolite formation treated with trans-(2S,4S,2'S)-ITZ by LC/MS/MS analysis; type: ADME
[26] = biological target: T1, Cytochrome P450 3A4; experiment: Drug level of the compound assessed as purified CYP3A4 (unknown origin)-mediated metabolite formation treated with trans-(2S,4S,2'S)-ITZ by LC/MS/MS analysis; type: ADME

T1 sequence (P08684 whole entry): as above

CC[C@H](C)n1ncn(-c2ccc(N3CCN(c4ccc(OC[C@@H]5CO[C@@](Cn6cncn6)(c6ccc(Cl)cc6Cl)O5)cc4)CC3)cc2)c1=O
Drug metabolism [1]: metabolite_detected | Drug metabolism [2]: metabolite_detected | Drug metabolism [3]: metabolite_detected

CC[C@H](C)n1ncn(-c2ccc(N3CCN(c4ccc(OC[C@H]5CO[C@](Cn6cncn6)(c6ccc(Cl)cc6Cl)O5)cc4)CC3)cc2)c1=O
Drug metabolism [1]: metabolite_detected | Drug metabolism [2]: metabolite_detected | Drug metabolism [3]: metabolite_detected

CC[C@@H](C)n1ncn(-c2ccc(N3CCN(c4ccc(OC[C@H]5CO[C@](Cn6cncn6)(c6ccc(Cl)cc6Cl)O5)cc4)CC3)cc2)c1=O
Drug metabolism [1]: metabolite_detected | Drug metabolism [2]: metabolite_detected | Drug metabolism [3]: metabolite_detected

CC[C@H](C)n1ncn(-c2ccc(N3CCN(c4ccc(OC[C@H]5CO[C@@](Cn6cncn6)(c6ccc(Cl)cc6Cl)O5)cc4)CC3)cc2)c1=O
Drug metabolism [4]: metabolite_detected | Drug metabolism [5]: metabolite_detected | Drug metabolism [6]: metabolite_detected | Drug metabolism [7]: metabolite_detected | Drug metabolism [8]: metabolite_detected | Kcat [9]: 0.0042 s⁻¹ | Kcat [10]: 0.0198 s⁻¹

CC[C@@H](C)n1ncn(-c2ccc(N3CCN(c4ccc(OC[C@H]5CO[C@@](Cn6cncn6)(c6ccc(Cl)cc6Cl)O5)cc4)CC3)cc2)c1=O
Kcat [9]: 0.0041 s⁻¹ | Kcat [10]: 0.0183 s⁻¹

CC[C@H](C)n1ncn(-c2ccc(N3CCN(c4ccc(OC[C@@H]5CO[C@](Cn6cncn6)(c6ccc(Cl)cc6Cl)O5)cc4)CC3)cc2)c1=O
Kcat [9]: 0.0038 s⁻¹ | Kcat [10]: 0.0214 s⁻¹

CC[C@@H](C)n1ncn(-c2ccc(N3CCN(c4ccc(OC[C@@H]5CO[C@](Cn6cncn6)(c6ccc(Cl)cc6Cl)O5)cc4)CC3)cc2)c1=O
Kcat [9]: 0.0032 s⁻¹ | Kcat [10]: 0.0159 s⁻¹

O=C(Cn1cncn1)c1ccc(Cl)cc1Cl
Drug metabolism [11]: metabolite_detected | Drug metabolism [12]: metabolite_detected | Drug metabolism [13]: metabolite_detected | Drug metabolism [14]: metabolite_detected | Drug metabolism [15]: metabolite_detected | Drug metabolism [16]: metabolite_detected | Drug metabolism [17]: 1114 ng | Drug metabolism [18]: 429 ng | Drug metabolism [19]: 319 ng | Drug metabolism [20]: 87 ng | inhibition at 5 min, 15 µM [21]: < 50% | IC50 [22]: > 15 µM | Kd [23]: 12.8 µM | Drug metabolism [24]: metabolite_detected

CCC(C)n1ncn(-c2ccc(N3CCN(c4ccc(OCC(O)C=O)cc4)CC3)cc2)c1=O (centres undefined)
Drug metabolism [25]: metabolite_detected | Drug metabolism [26]: metabolite_detected | Drug metabolism [13]: metabolite_detected

CCC(C)n1ncn(-c2ccc(N3CCN(c4ccc(OCC(=O)CO)cc4)CC3)cc2)c1=O (centres undefined)
Drug metabolism [25]: metabolite_detected | Drug metabolism [26]: metabolite_detected | Drug metabolism [13]: metabolite_detected

CCC(C)n1ncn(-c2ccc(N3CCN(c4ccc(OCC(O)CO)cc4)CC3)cc2)c1=O (centres undefined)
Drug metabolism [11]: metabolite_detected | Drug metabolism [12]: metabolite_detected | Drug metabolism [26]: metabolite_not_detected | Drug metabolism [24]: metabolite_detected

CC[C@@H](C)n1ncn(-c2ccc(N3CCN(c4ccc(OC[C@@H]5CO[C@@](Cn6cncn6)(c6ccc(Cl)cc6Cl)O5)cc4)CC3)cc2)c1=O
Drug metabolism [1]: metabolite_detected | Drug metabolism [2]: metabolite_detected | Drug metabolism [3]: metabolite_detected
